ChEMBL document CHEMBL1148603, “Inhibition of Trypanosoma cruzi hexokinase by bisphosphonates” (J Med Chem, 2006)

Assays:
Dictyostelium discoideum = assay: Cytotoxicity to Dictyostelium discoideum; assay type: functional, organism-based
TcHK = assay: Therapeutic index TI=LD50(KB)/IC50(TcHK); details: human
Hexokinase = target: T1, Hexokinase (Trypanosoma cruzi, UniProt Q8ST54); assay: Inhibitory activity against Trypanosoma cruzi hexokinase
T1 sequence (Q8ST54 whole entry): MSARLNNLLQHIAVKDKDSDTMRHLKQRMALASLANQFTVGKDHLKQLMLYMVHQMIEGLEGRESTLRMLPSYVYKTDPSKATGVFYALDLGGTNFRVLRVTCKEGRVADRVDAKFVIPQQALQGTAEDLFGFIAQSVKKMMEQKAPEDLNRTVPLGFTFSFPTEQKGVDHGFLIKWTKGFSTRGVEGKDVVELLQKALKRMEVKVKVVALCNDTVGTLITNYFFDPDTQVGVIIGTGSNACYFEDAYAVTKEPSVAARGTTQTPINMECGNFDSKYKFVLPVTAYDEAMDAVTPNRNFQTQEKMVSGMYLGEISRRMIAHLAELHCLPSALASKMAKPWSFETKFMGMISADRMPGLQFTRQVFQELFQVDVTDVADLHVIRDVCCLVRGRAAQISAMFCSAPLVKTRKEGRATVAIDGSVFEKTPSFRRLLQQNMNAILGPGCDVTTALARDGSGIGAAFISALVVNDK
In short: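 Native glycosomal T. cruzi hexokinase, purified by a previously described procedure. Activity was followed as NADPH formation at 340 nm, coupled to D-glucose-6-phosphate dehydrogenase. Inhibition was reported as IC50.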

KB = assay: Cytotoxicity in human nasopharyngeal carcinoma KB cell line; assay type: functional; details: read-out: LD50 (the source's name)
In short: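 Human nasopharyngeal carcinoma KB cells were exposed to bisphosphonates up to a highest tested level of 300 µg mL-1. […] The therapeutic index was KB LD50 divided by TcHK IC50.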

Trypanosoma cruzi = assay: Growth inhibition of Trypanosoma cruzi intracellular amastigotes; assay type: functional, organism-based
[1] = KB cells (cytotoxicity) versus TcHK enzyme

Row | Structure (SMILES) | IC50 (Dictyostelium discoideum) | selectivity ratio (TcHK; [1]) | IC50 (Hexokinase) | CC50 (KB) | selectivity ratio (TcHK) | IC50 (Trypanosoma cruzi)
1 | CC1CCN(C(P(=O)(O)O)P(=O)(O)O)CC1 | 2 µM | ≤ 1.5 | ≥ 300 µM | 446 µM | – | –
2 | O=P(O)(O)C(Nc1cccc(-c2ccc(F)c(F)c2)c1)P(=O)(O)O | 77 µM | ≥ 285 | 2.75 µM | ≥ 791 µM | – | –
3 | O=P(O)(O)C(O)(c1cccc(-c2ccccc2)c1)P(=O)(O)O | 103 µM | – | 34.7 µM | 797 µM | 23 | –
4 | O=P(O)(O)C(O)(C[n+]1cccc(-c2ccccc2)c1)P(=O)(O)O | 3 µM | ≤ 0.04 | ≥ 300 µM | 12 µM | – | –
5 | Cc1cccc(Cc2ccc[n+](CC(O)(P(=O)(O)O)P(=O)(O)O)c2)c1 | 889 µM | ≤ 2.4 | ≥ 300 µM | 728 µM | – | –
6 | C[C@H](NC(P(=O)(O)O)P(=O)(O)O)c1cccc2ccccc12 | 7 µM | – | ≥ 300 µM | – | – | –
7 | COCc1cccc(NC(P(=O)(O)O)P(=O)(O)O)c1 | 253 µM | – | 4.07 µM | ≥ 964 µM | > 237 | –
8 | O=P(O)(O)C(O)(CC12CC3CC(CC(C3)C1)C2)P(=O)(O)O | – | – | ≥ 300 µM | – | – | –
9 | O=P(O)(O)C(O)(C[n+]1ccccc1)P(=O)(O)O | 3 µM | – | ≥ 300 µM | ≥ 1060 µM | – | –
10 | CCOC(=O)C(Cc1cccc(-c2ccccc2)c1)P(=O)(O)O (centres undefined) | – | – | ≥ 300 µM | – | – | –
11 | O=P(O)(O)C(Cc1cccc(-c2ccccc2)c1)S(=O)(=O)O (centres undefined) | – | – | ≥ 300 µM | – | – | –
12 | O=c1ccc(-c2cccc(CC(O)(P(=O)(O)O)P(=O)(O)O)c2)c[nH]1 | – | – | ≥ 300 µM | – | – | –
13 | O=P(O)(O)C(O)(Cn1cnc2ccccc21)P(=O)(O)O | 2 µM | – | ≥ 300 µM | – | – | –
14 | COc1ccc(NC(P(=O)(O)O)P(=O)(O)O)cn1 | 52 µM | ≤ 1 | ≥ 300 µM | 302 µM | – | –
15 | O=P(O)(O)CNc1cccc(-c2ccccc2)c1 | – | – | ≥ 300 µM | – | – | –
16 | O=P(O)(O)C(CN[C@@H](CO)c1ccccc1)P(=O)(O)O | – | – | ≥ 300 µM | – | – | –
17 | Cc1cc(-c2cccc(CC(O)(P(=O)(O)O)P(=O)(O)O)c2)c(F)cc1F | – | – | 2.29 µM | – | – | –
18 | CCn1c2ccccc2c2cc(NC(P(=O)(O)O)P(=O)(O)O)ccc21 | 2050 µM | – | 0.81 µM | 698 µM | – | 2.2 µM
19 | O=P(O)(O)C(Nc1cccc(-c2ccc(O)nc2)c1)P(=O)(O)O | – | – | ≥ 300 µM | – | – | –
20 | C[N+](C)=c1ccn(CC(O)(P(=O)(O)O)P(=O)(O)O)cc1 | 30 µM | – | ≥ 300 µM | – | – | –

Row | Structure (SMILES) | IC50 (Dictyostelium discoideum) | selectivity ratio (TcHK; [1]) | IC50 (Hexokinase) | CC50 (KB) | selectivity ratio (TcHK) | IC50 (Trypanosoma cruzi)
21 | O=P(O)(O)C(Nc1ccc(F)c(-c2ccccc2)c1)P(=O)(O)O | – | – | 3.63 µM | – | – | –
22 | CC(C)(C)c1cccc(NC(P(=O)(O)O)P(=O)(O)O)c1 | 75 µM | – | ≥ 300 µM | – | – | –
23 | O=P(O)(O)C(Nc1cccc(Br)c1)P(=O)(O)O | 112 µM | – | 0.95 µM | ≥ 771 µM | ≥ 812 | –
24 | O=P(O)(O)C(CNc1cccc(-c2ccccc2)c1)P(=O)(O)O | 62 µM | ≥ 162 | 3.47 µM | ≥ 560 µM | – | –
25 | CCCCCCCc1ccc(NC(P(=O)(O)O)P(=O)(O)O)cc1 | 10 µM | – | 1.45 µM | 211 µM | – | –
26 | O=P(O)(O)C(O)(Cn1cnc(-c2ccccc2)c1)P(=O)(O)O | 122 µM | – | 1.82 µM | – | – | –
27 | O=P(O)(O)C(Nc1cccc(CO)c1)P(=O)(O)O | 351 µM | – | 14.8 µM | ≥ 980 µM | ≥ 67 | –
28 | O=P(O)(O)C(Nc1ncccc1OCc1ccccc1)P(=O)(O)O | 1 µM | – | ≥ 300 µM | ≥ 765 µM | – | –
29 | CN(CCOc1ccccc1)CCC(O)(P(=O)(O)O)P(=O)(O)O | 2 µM | – | ≥ 300 µM | 311 µM | – | –
30 | CCCCCCCCCC(O)(P(=O)(O)O)P(=O)(O)O | 10 µM | – | – | ≥ 892 µM | – | –
31 | Cc1cccnc1NC(P(=O)(O)O)P(=O)(O)O | 3 µM | – | 45.7 µM | 840 µM | – | –
32 | O=P(O)(O)C(Nc1cccc(-c2ccccc2)c1)P(=O)(O)O | 211 µM | – | 1.95 µM | 827 µM | – | 47 µM
33 | O=P(O)(O)C(O)(Cc1ccncc1)P(=O)(O)O | – | – | 12.6 µM | 1040 µM | – | –
34 | O=P(O)(O)C(Nc1ccc(Cl)cc1Cl)P(=O)(O)O [2,4-DICHLOROPHENYLAMINOMETHYLENEBISPHOSPHONIC ACID] | – | – | ≥ 300 µM | – | – | –
35 | O=[N+]([O-])c1cccc(NC(P(=O)(O)O)P(=O)(O)O)c1 [(3-NITROPHENYLAMINO)METHYLENEDIPHOSPHONIC ACID] | 78 µM | ≥ 266 | 2.4 µM | ≥ 635 µM | – | –
36 | CCCCN(CC)C(P(=O)(O)O)P(=O)(O)O [(BUTYL(ETHYL)AMINO)METHYLENEDIPHOSPHONIC ACID] | 4 µM | – | ≥ 300 µM | ≥ 1060 µM | – | –
37 | O=P(O)(O)C(NC1CC1)P(=O)(O)O [(CYCLOPROPYLAMINO)METHYLENEDIPHOSPHONIC ACID] | 30 µM | ≤ 0.8 | ≥ 300 µM | 242 µM | – | –
38 | CCCNC(P(=O)(O)O)P(=O)(O)O [(PROPYLAMINO)METHYLENEDIPHOSPHONIC ACID] | 4 µM | ≤ 1.5 | ≥ 300 µM | 457 µM | – | –
39 | O=P(O)(O)C(O)(Cc1cccnc1)P(=O)(O)O [RISEDRONIC ACID] | – | – | ≥ 300 µM | 822 µM | – | –
